Assay results as given in ChEMBL document CHEMBL3734747, “Varioxiranols A-G and 19-O-Methyl-22-methoxypre-shamixanthone, PKS and Hybrid PKS-Derived Metabolites from a Sponge-Associated Emericella variecolor Fungus” (J Nat Prod, 2015).
The source made the active and inactive calls. No cut-off for these calls is given here.

Columns and labels:
HepG2 [1] = assay: Inhibition of oleic acid-induced total cholesterol level in human HepG2 cells at 10 uM; type: functional, cell-based
In short: (§1)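 HepG2 cells at 70–80% confluence exposed to 100 μM oleic acid in DMEM for 12 h, then compound at 10 μM plus 100 μM oleic acid for 6 h. Statin positive control. Intracellular total cholesterol and triglyceride measured with commercial kits. n = 3, experiment repeated in triplicate, mean ± SEM.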

HepG2 [2] = assay: Inhibition of oleic acid-induced triglyceride level in human HepG2 cells at 10 uM; type: functional, cell-based; in short: as §1
HepG2 [3] = assay: Inhibition of oleic acid-induced lipid accumulation in human HepG2 cells at 10 uM by oil red O staining analysis; type: functional, cell-based
In short: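 HepG2 cells in DMEM with 10% FBS and penicillin/streptomycin, grown to 70–80% confluence, preloaded with 100 μM oleic acid for 12 h, then given compound at 10 μM in DMEM/100 μM oleic acid for another 6 h. Statin positive control and DMEM/oleic acid blank. Oil Red O staining read by spectrophotometry at 358 nm. n = 8, experiment repeated in triplicate, mean ± SEM.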

HepG2 [4] = assay: Cytotoxicity against human HepG2 cells upto 100 uM by MTT assay; type: cell-based
HepG2 [5] = assay: Decrease in acetyl-CoA carboxylase mRNA level in human HepG2 cells by RT-PCR analysis; type: functional, cell-based
HepG2 [6] = assay: Decrease in fatty acid synthase mRNA level in human HepG2 cells by RT-PCR analysis; type: functional, cell-based
HepG2 [7] = assay: Decrease in SREBP-1c mRNA level in human HepG2 cells by RT-PCR analysis; type: functional, cell-based

In the case of `CCC[C@H](O)[C@H](O)/C=C/c1cccc(OC)c1CO`, the inhibition (HepG2 [1]) is reported as “inactive”, the inhibition (HepG2 [2]) is reported as “Active” and the inhibition (HepG2 [3]) is reported as “Active”. The Activity (HepG2 [4]) was “Non-toxic”.
In the case of `C/C=C/[C@H](O)[C@H](O)/C=C/c1cccc(OC)c1CO`, the inhibition (HepG2 [2]) is reported as “inactive”, the inhibition (HepG2 [3]) is reported as “Active” and the Activity (HepG2 [4]) is reported as “Non-toxic”.
`C=C(C)[C@H]1COc2c(C)cc(O)c(C(=O)c3c(O)ccc(CC=C(C)C)c3O)c2[C@@H]1O` was tested, and the inhibition (HepG2 [5]) was “Active”, the inhibition (HepG2 [6]) was “Active” and the inhibition (HepG2 [7]) was “Active”. The inhibition (HepG2 [1]) was “Active”, the inhibition (HepG2 [2]) was “Active” and the inhibition (HepG2 [3]) was “Active”. The Activity (HepG2 [4]) was “Non-toxic”.
